According to ChEMBL document CHEMBL3102834, “Discovery of 5-substituted pyrrolo[2,3-d]pyrimidine antifolates as dual-acting inhibitors of glycinamide ribonucleotide formyltransferase and 5-aminoimidazole-4-carboxamide ribonucleotide formyltransferase in de novo purine nucleotide biosynthesis: implications of inhibiting …” (J Med Chem, 2013):
Active and inactive are the calls of the source. The rule behind the calls is not given here.

Key:
KB [1] = test: Cell cycle arrest in human KB cells after 48 hrs by propidium iodide staining-based flow cytometry; assay type: functional
Outline: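 KB cells exposed to 1 μM drug for 48 h in FF-RPMI with 10% DFBS and 2 nM LCV, harvested by trypsin and fixed in ice-cold ethanol. Stained with 50 μg/mL PI plus 100 μg/mL RNase for at least 20 min at room temperature in the dark. Flow cytometry counted at least 10 000 events. G1/G0, S, G2/M and sub-G1 fractions were fitted by Watson Pragmatic model.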

R2 = test: Cytotoxicity against chinese hamster R2 cells after 96 hrs by CellTitre-Blue fluorescence assay; details: Cricetulus griseus, R2, 96 h
[2] = Cytotoxicity against chinese hamster RT16 cells expressing human FRalpha after 96 hrs by CellTitre-Blue fluorescence assay; assay type: functional, cell-based; details: Cricetulus griseus, RT16, 96 h
Outline: (§1)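 CHO sublines were grown in FF-RPMI/DFBS; transfectants were maintained with G418. Cells were exposed to antifolate (0–1 μM) for 96 h at 37 °C with 2 nM LCV (RT16) or 25 nM LCV (R2/PCFT4). PC43-10 cells were grown in standard RPMI1640/DFBS instead. FRα specificity was tested by adding 200 nM folic acid. Viable cells were read by CellTiter-Blue fluorescence (ex 560/em 590), and IC50 was taken from dose–response curves; means of 3–10 experiments.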

[3] = target: Bifunctional purine biosynthesis protein ATIC (Homo sapiens) (UniProt P31939); test: Inhibition of AICARFTase in human KB cells assessed as accumulation of ZMP at 1 uM after 48 hrs by HPLC analysis; assay type: cell-based
Sequence of Bifunctional purine biosynthesis protein ATIC (Homo sapiens) (P31939 whole entry, looked up): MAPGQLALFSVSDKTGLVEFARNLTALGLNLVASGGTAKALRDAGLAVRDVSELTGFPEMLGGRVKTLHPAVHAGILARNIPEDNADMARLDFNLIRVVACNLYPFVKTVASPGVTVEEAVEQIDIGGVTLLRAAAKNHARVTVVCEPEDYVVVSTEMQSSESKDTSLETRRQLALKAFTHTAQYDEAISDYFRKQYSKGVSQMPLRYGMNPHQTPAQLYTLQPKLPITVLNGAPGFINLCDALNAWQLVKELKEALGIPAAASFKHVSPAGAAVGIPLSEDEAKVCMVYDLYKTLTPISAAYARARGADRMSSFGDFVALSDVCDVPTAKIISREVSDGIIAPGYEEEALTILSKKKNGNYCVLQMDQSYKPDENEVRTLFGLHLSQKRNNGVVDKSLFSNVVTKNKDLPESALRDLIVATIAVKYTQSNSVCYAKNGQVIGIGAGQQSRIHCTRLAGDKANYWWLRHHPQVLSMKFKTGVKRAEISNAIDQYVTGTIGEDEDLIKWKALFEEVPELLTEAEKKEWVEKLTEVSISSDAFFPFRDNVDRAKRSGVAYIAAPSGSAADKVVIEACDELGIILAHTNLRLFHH
Outline: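 KB cells were treated with 1 μM drug for 48 h in FF-RPMI/10% DFBS with 2 nM LCV. Metabolites were extracted with 5% TCA and then ether. They were separated by SAX ion-exchange HPLC using an NH4H2PO4 gradient (5 mM pH 2.8 to 750 mM pH 3.9) over 25 min with detection at 280 nm. ZMP was quantified against a standard curve with an AraCMP internal control; three experiments.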

[4] = target: Folate receptor alpha (Homo sapiens) (UniProt P15328); test: Displacement of [3H]folic acid from human FRalpha expressed in chinese hamster RT16 cells after 15 mins by scintillation counting analysis; assay type: cell-based
Sequence of Folate receptor alpha (Homo sapiens) (P15328 25-234 limits assumed): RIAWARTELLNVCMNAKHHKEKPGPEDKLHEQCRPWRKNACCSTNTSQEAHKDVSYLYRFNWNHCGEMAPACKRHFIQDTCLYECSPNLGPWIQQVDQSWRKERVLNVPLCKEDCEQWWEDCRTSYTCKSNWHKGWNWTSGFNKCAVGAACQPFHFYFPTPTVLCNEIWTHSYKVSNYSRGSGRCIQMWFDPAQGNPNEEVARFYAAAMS
Outline: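 FRα-expressing RT16 CHO cells (~1.5 × 10^6) were grown as monolayers. Bound folates were stripped with ice-cold acetate buffer (pH 3.5), then neutralised with HEPES-buffered saline (pH 7.4). Cells were then competed with [3H]folic acid against graded unlabelled ligand. Bound label read by scintillation, normalised to Folin-phenol protein (pmol/mg). Relative affinity = inverse molar ratio for 50% displacement, folic acid set at 1. Three experiments.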

KB [5] = test: Cytotoxicity against human KB cells expressing human RFC/FRalpha/PCFT after 96 hrs by CellTitre-Blue fluorescence assay in presence of AICA; assay type: functional, cell-based
Outline: (§2)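 KB cells were grown in FF-RPMI with DFBS and 2 nM LCV, exposed to antifolate (0–1 μM) for 96 h at 37 °C, and read by CellTiter-Blue fluorescence. IC50 was taken from dose–response curves relative to untreated cells. Protection arms added adenosine 60 μM, thymidine 10 μM, AICA 320 μM, or folic acid 200 nM. Means of 3–10 experiments.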

KB [6] = test: Cytotoxicity against human KB cells expressing human RFC/FRalpha/PCFT assessed as depletion of ATP pools at 1 uM after 24 hrs by ion-pair HPLC analysis; assay type: functional
Outline: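 KB cells in FF-RPMI/10% DFBS with 2 mM glutamine and 2 nM LCV were exposed to 1 μM drug for 24 h. They were trypsinized and washed, and nucleotides were extracted. ATP was quantified by reversed-phase ion-pair HPLC on a C18 column. Results are means ± standard errors.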

KB [7] = test: Cytotoxicity against human KB cells expressing human RFC/FRalpha/PCFT after 96 hrs by CellTitre-Blue fluorescence assay in presence of thymidine; assay type: functional, cell-based; outline: as §2
[8] = target: T1, Reduced folate transporter (Homo sapiens) (UniProt P41440); test: Inhibition of human RFC expressed in chinese hamster PC43-10 cells assessed as reduction of [3H]MTX uptake at 10 uM after 48 hrs by scintillation counting analysis relative to control; assay type: cell-based
T1 sequence (whole entry): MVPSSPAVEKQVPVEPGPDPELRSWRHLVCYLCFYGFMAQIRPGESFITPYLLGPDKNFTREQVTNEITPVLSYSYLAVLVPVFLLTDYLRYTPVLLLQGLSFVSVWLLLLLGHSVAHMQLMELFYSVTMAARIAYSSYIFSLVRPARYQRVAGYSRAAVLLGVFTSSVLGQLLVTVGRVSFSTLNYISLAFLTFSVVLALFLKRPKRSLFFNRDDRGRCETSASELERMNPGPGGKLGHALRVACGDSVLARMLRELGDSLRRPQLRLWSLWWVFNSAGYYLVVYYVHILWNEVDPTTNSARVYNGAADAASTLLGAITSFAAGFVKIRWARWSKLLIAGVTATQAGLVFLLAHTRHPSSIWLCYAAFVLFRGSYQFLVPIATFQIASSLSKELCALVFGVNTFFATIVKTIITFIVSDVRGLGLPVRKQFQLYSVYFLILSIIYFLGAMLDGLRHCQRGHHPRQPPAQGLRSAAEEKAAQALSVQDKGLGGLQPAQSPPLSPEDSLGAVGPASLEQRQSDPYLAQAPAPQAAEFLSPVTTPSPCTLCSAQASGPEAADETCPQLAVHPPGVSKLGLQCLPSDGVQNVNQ
Outline: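 PC43-10 CHO cells expressing human RFC (~1.5 × 10^6) were seeded 48 h before assay. Uptake of 0.5 μM [3H]MTX was run in Hank's balanced salts for 2 min at 37 °C, with or without 10 μM unlabelled inhibitor, and stopped with ice-cold PBS. Cells were dissolved in 0.5 N NaOH, counted by scintillation and normalised to Folin-phenol protein (pmol/mg). RFC-null R2 cells gave baseline. Three experiments.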

[9] = Cytotoxicity against chinese hamster R2(VC) cells after 96 hrs by CellTitre-Blue fluorescence assay; assay type: functional, cell-based; details: Cricetulus griseus; outline: as §1
[10] = Cytotoxicity against chinese hamster PC43-10 cells expressing human RFC after 96 hrs by CellTitre-Blue fluorescence assay; assay type: functional, cell-based; details: Cricetulus griseus, PC43-10, 96 h; outline: as §1
KB [11] = test: Induction of apoptosis in human KB cells assessed as late apoptotic cells at 1 uM after 96 hrs by Annexin V-FITC/7-AAD staining-based flow cytometry (reference value: 2.09%); assay type: functional
KB [12] = test: Cytotoxicity against human KB cells at 10 uM incubated for 48 hrs followed by compound washout measured after 10 days by colony forming assay; assay type: functional, cell-based
Outline: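 About 500 KB cells were plated in FF-RPMI/DFBS with 2 nM LCV for 24 h. Drug (0–10 μM) was then added, and exposure is stated as 24 h in Methods and 48 h in the legend. Medium was replaced with drug-free FF-RPMI plus 2 nM LCV for 8–10 days. Colonies were fixed with 5% TCA, stained with 1% methylene blue in borate buffer pH 8.8, and counted; three experiments.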

KB [13] = test: Cell cycle arrest in human KB cells assessed as accumulation at sub-G1 phase at 1 uM after 96 hrs by propidium iodide staining-based flow cytometry (reference value: 3.5%); assay type: functional

inhibition [3]: Active
Activity [4]: Active
inhibition [8]: > 90%
Structure (SMILES): Nc1nc2[nH]cc(CCCCc3ccc(C(=O)N[C@@H](CCC(=O)O)C(=O)O)cc3)c2c(=O)[nH]1
Activity (KB [1]): Active
IC50 (R2): > 1000 nM
IC50 [2]: 8.6 nM
Activity (KB [5]): Active
inhibition at 1 µM (KB [6]): > 90%
Activity (KB [7]): Active
IC50 [9]: > 1000 nM
IC50 [10]: 56.6 nM
Activity (KB [11]): 26.7%
Activity (KB [12]): Active
Activity (KB [13]): 36.7%
